# ChEMBL document CHEMBL1144286, “Parallel synthesis of pteridine derivatives as potent inhibitors for hepatitis C virus NS5B RNA-dependent RNA polymerase” (Bioorg Med Chem Lett, 2005)
# Molecular target: RNA-directed RNA polymerase (Hepacivirus hominis, UniProt O39930)
# Assay: Inhibitory concentration against RNA dependent RNA polymerase Nonstructural protein 5B of hepatitis C virus
# Method in brief: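 Run per an earlier published HCV NS5B RdRp procedure. Compounds were dissolved in DMSO and then transferred into assay buffer. Each was tested in duplicate, and IC50 was taken as the concentration giving 50% inhibition of polymerase activity.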
# Sequence of RNA-directed RNA polymerase (O39930 whole entry): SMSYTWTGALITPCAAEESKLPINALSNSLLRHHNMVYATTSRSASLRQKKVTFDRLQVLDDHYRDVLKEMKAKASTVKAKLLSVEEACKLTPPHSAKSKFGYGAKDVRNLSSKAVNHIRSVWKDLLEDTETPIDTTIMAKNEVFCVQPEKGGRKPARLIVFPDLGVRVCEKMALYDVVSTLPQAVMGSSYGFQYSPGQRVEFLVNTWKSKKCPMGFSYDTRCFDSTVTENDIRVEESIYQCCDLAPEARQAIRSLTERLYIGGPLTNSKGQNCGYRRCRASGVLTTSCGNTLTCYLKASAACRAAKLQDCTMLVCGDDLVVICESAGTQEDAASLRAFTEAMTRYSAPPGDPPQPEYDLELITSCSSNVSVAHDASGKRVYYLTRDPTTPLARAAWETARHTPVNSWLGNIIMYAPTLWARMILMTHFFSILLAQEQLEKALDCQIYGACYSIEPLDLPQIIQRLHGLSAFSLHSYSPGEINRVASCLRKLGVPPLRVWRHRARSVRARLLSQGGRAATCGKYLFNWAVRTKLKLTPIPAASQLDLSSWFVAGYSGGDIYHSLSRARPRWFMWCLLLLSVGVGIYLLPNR
row,IC50,SMILES
1,26 µM,Fc1ccc(CCNc2ncnc3nc(-c4ccc(F)cc4)c(-c4ccc(F)cc4)nc23)cc1
2,58 µM,Oc1ncnc2nc(-c3ccco3)c(-c3ccco3)nc12
3,51 µM,COC(=O)C1CCCN1c1ncnc2nc(-c3ccc(F)cc3)c(-c3ccc(F)cc3)nc12 (configuration not stated)
4,68 µM,Fc1ccc(-c2nc3ncnc(N4CCCCC4)c3nc2-c2ccc(F)cc2)cc1
5,73 µM,CCCCOCCCNc1ncnc2nc(-c3ccc(F)cc3)c(-c3ccc(F)cc3)nc12
6,30 µM,O=[N+]([O-])c1ccc(-c2nc3ncnc(O)c3nc2-c2ccccc2)cc1
7,0.5 µM,Oc1ncnc2nc(-c3ccc(F)cc3)c(-c3ccc(F)cc3)nc12
8,10 µM,CCCCC(CC)CNc1ncnc2nc(-c3ccc(F)cc3)c(-c3ccc(F)cc3)nc12 (configuration not stated)
9,2.1 µM,Fc1ccc(-c2nc3ncnc(NC4CCC4)c3nc2-c2ccc(F)cc2)cc1
10,3.2 µM,Fc1ccc(-c2nc3ncnc(NC4CCCCCC4)c3nc2-c2ccc(F)cc2)cc1
11,2.9 µM,CCNc1ncnc2nc(-c3ccc(F)cc3)c(-c3ccc(F)cc3)nc12
12,87 µM,CCCCOCCCNc1ncnc2nc(-c3ccccc3)c(-c3ccccc3)nc12
13,15 µM,Oc1ncnc2nc(-c3ccccc3)c(-c3ccccc3)nc12
14,30 µM,O=c1[nH]cnc2nc(-c3ccc(Br)cc3)c(-c3ccc(Br)cc3)nc12
15,16 µM,CCNc1ncnc2nc(-c3ccccc3)c(-c3ccccc3)nc12
16,13 µM,Fc1ccc(-c2nc3ncnc(NCCc4ccccc4)c3nc2-c2ccc(F)cc2)cc1
17,6 µM,CCCC(C)Nc1ncnc2nc(-c3ccccc3)c(-c3ccccc3)nc12 (configuration not stated)
18,9.6 µM,Cc1ccc(CNc2ncnc3nc(-c4ccc(F)cc4)c(-c4ccc(F)cc4)nc23)cc1
19,21 µM,CN(C)c1ncnc2nc(-c3ccc(F)cc3)c(-c3ccc(F)cc3)nc12
20,29 µM,c1ccc(-c2nc3ncnc(NC4CCCCCC4)c3nc2-c2ccccc2)cc1
21,23 µM,O=c1[nH]cnc2nc(-c3ccccc3)c(-c3ccc([N+](=O)[O-])cc3)nc12
22,80 µM,COc1ccccc1CCNc1ncnc2nc(-c3ccc(F)cc3)c(-c3ccc(F)cc3)nc12

# Second part, the compound before the results:
row,SMILES,IC50
1,COc1cccc(-c2nc3ncnc(O)c3nc2-c2cccc(OC)c2)c1,> 100 µM
2,Oc1ncnc2nc(-c3ccccn3)c(-c3ccccn3)nc12,> 100 µM
3,Fc1ccc(-c2nc3ncnc(NCc4ccco4)c3nc2-c2ccc(F)cc2)cc1,2.9 µM
4,CC1CCC(Nc2ncnc3nc(-c4ccc(F)cc4)c(-c4ccc(F)cc4)nc23)CC1 (configuration not stated),1.3 µM
5,Cc1ccc(-c2nc3ncnc(O)c3nc2-c2ccc(C)cc2)cc1,> 100 µM
6,Cc1ccc(CNc2ncnc3nc(-c4ccccc4)c(-c4ccccc4)nc23)cc1,> 100 µM
7,Fc1ccc(CCNc2ncnc3nc(-c4ccccc4)c(-c4ccccc4)nc23)cc1,> 100 µM
8,O=c1[nH]cnc2nc(-c3ccccc3Cl)c(-c3ccccc3Cl)nc12,> 100 µM
9,COc1ccc(-c2nc3ncnc(O)c3nc2-c2ccc(OC)cc2)cc1,> 100 µM
10,CCCCCCNc1ncnc2nc(-c3ccccc3)c(-c3ccccc3)nc12,> 100 µM
11,O=c1[nH]cnc2nc3c(nc12)C1CCCCC31 (configuration not stated),> 100 µM
12,O=c1[nH]cnc2nc3c4ccccc4c4ccccc4c3nc12,> 100 µM
13,CCCC(C)Nc1ncnc2nc(-c3ccc(F)cc3)c(-c3ccc(F)cc3)nc12 (configuration not stated),1.5 µM
14,c1ccc(-c2nc3ncnc(N4CCCCC4)c3nc2-c2ccccc2)cc1,> 100 µM
15,CCCCCCNc1ncnc2nc(-c3ccc(F)cc3)c(-c3ccc(F)cc3)nc12,> 100 µM
